Experimental data reported in the EternaBench riboswitch data.

System: MS2 coat protein
Assay: apparent Kd, MS2 coat protein; higher = weaker binding; RNA-MaP array; FMN 200 µM where present
Method in brief: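 The apparent Kd comes from binding curves fitted cluster by cluster, filtered, and summarised as a median. Those curves followed SNAP-549-labelled MS2 coat protein from 0.7 or 1.5 nM, doubling to 3 µM, on Illumina sequencing-chip clusters where stalled E. coli RNA polymerase had transcribed the designs, without and then with constant ligand. The buffer was 100 mM Tris-HCl pH 7.5, 80 mM KCl, 4 mM MgCl2, BSA, DTT, yeast tRNA and Tween-20, and green signal was normalised to red-channel RNA signal and control-cluster median Fmax.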

[1] = designed as: OFF switch for flavin mononucleotide, no ligand
[2] = ligand present: flavin mononucleotide, designed as: OFF switch for flavin mononucleotide
[3] = designed as: ON switch for flavin mononucleotide, no ligand
[4] = ligand present: flavin mononucleotide, designed as: ON switch for flavin mononucleotide

Row | Sequence | apparent Kd [1] [nM] | apparent Kd [2] [nM] | apparent Kd [3] [nM] | apparent Kd [4] [nM]
1 | UCAUGGUAGCAGGAUAUGCUUGUUUUUUUUUUUGCAGAAGGGCUUACAUGAGGAUCACCCAUGUGUUAGGUCUA | 25.2 | 30.8 | – | –
2 | GUAUUUAGAUAAGGAUAUAAGUCUAUGACAUGAGGAUCACCCAUGUGUGUUUUAGAAGGUAUUUGGGUAAUAUUGUUACAGUAA | – | – | 29.6 | 21.3
3 | AGCUGGUGACAGCAUCGAGCUAAACAUGAGGAUCACCCAUGUAGAAGGCUGUACGGUUACCGUACAGAGGAUAUACAAAGCUCG | 6.06 | 7.17 | – | –
4 | AGCGCGGUCUCGCAGGAUAUCCACAAUCCUACAUGAGGAUCACCCAUGUCGCUGCAGGAUAUUAGGGAGAAGGGUGAUGCCGCGC | – | – | 34.5 | 20.7
5 | CAGUCUACAGGAUAUACAUGAGGAUCACCCAUGUGUAUUCACUUUCAGUAGUCUUUAUGUAGAAGGGUAGACUG | 15.9 | 26.7 | – | –
6 | GUUAUUUAUGUAGGAUAUGCGAGGCGAGCCUGAGCAGAAGGACAUGAGGAUCACCCAUGUAUUGCGGUUUAUGUUCAGAUCGCU | 15.3 | 19 | – | –
7 | AACUCGUCAGGAUAUGCGCACAGAUAAUACGCUUCGCAAUUGCAGAAGGGACAUGAGGAUCACCCAUGUAAAUA | 30.6 | 27 | – | –
8 | GUAUGCAAGUAGAAGGACGGAUAUUUUGAAAACGUAGGAUAUACAGAAUCAUAUCCACAUGGAUACAUGAGGAUCACCCAUGUA | 12 | 11.8 | – | –
9 | UUAGAAAUGUUAGGAUAUUAAUAUUUUUUUAGUAUGAUCUACAUGAGGAUCACCCAUGUUAAAAUUAAGAAGGAACAUUUUAUU | 69.7 | 56.9 | – | –
10 | AGUAAGAUGCAGAAGGUGUCAGCGAGAGCUACGACAUGAGGAUCACCCAUGUACUAGAUAGAGUACAAGGAUAUGCAUCUUACA | – | – | 729 | 35.1
11 | UUGGUUCUCGUAGGAUAUGUAGGAUAUGCCUACAUGAGGAUCACCCAUGUUCGCAUGGCAGAAGGACAGAAGGACGAUCACCAU | – | – | 378 | 17.3
12 | CACUCAUGUCUAGGAUAUGAGUGACAAGCGCGAAGUUUUUUCGGCGCUAGCUCAGAAGGAGACAUGAGGAUCACCCAUGUAAGG | 69.1 | 18.2 | – | –
13 | AAUCGCGGUCGAAAGCGGUUGCAUGAGGAUAUCCUGAGACAUGAGGAUCACCCAUGUAGACUGCAGGAGAAGGCAUGGAAAGAA | – | – | 244 | 21.1
14 | GACAUGAGGAUCACCCAUGUCCCUCCAGAAGGCUGGCGCGCGAAACCUAUCUCGGUUCCGCGCACAGAGGAUAUGGGCGGUUGG | – | – | 181 | 29.8
15 | UGCAGCGUGCACAUGAGGAUCACCCAUGUGCCAGCGGACGCACAGGAUAUGCAAUCGUACGGCUAGCAGAAGGGUGGGUCUCAC | – | – | 13.5 | 7.13
16 | CUAAAUCAUGUAGGAUAUGCAUGGCGAAGCUACGCAGAAGGACAUGAGGAUCACCCAUGUCACUCCGUCUGCGUACAGACGGAG | 19.7 | 92.3 | – | –
17 | ACAUGAGGCGCAGGAUAUGCAACAUGAUGAGUAGCAGAAGGGUGACAACAUGAGGAUCACCCAUGUAACAUGAGGAUCACCCAU | 28.3 | 33.3 | – | –
18 | GGAAAACAUGAGGAUCACCCAUGUGAAAACGUGGGAGGAUAUCGAUGGAAACCAUACUGUCGAGAAGGCCCAUGUC | – | – | 51.8 | 18
19 | AGAACAUGAGGAUCACCCAUGUUAAGGUCGGUAAAUAAGGGUGAGGAUAUGCUUAAAAUAAGGAAGCAGAAGGUGCUUGGUGCA | – | – | 183 | 195
20 | CUCGUGUUAGGAUAUCGUGGCUGGGCUGGGACGUCCGAUGGCGAGAAGGGACAUGAGGAUCACCCAUGUAAAAC | 28.6 | 27.6 | – | –
21 | AAUUAUUUAUGAGGAUAUUGUGGUGAAACACCACAAGAAGGCAUGAUACACAUGAGGAUCACCCAUGUGAGCCUUAUGCAUAUA | 20.3 | 115 | – | –
22 | GUAGCAUUGAGAGGAUAUCCAUACCGGAAACGGACAUGAGGAUCACCCAUGUGGCGAAAGCCGUGGGAGAAGGCUCUAUGCUAC | – | – | 8.39 | 4.32
23 | GAACGCCUAGGAUAUACAUGAGGAUCACCCAUGUCGCCCAGUCCUGGAGUGACCUCUAGUAGAAGGAGGAAUAA | 480 | 135 | – | –
24 | GUCAGCUCGUGAGGAUAUACAUGUGCUGGAAACAGCACUAUUAAAUUCACAUGAGGAUCACCCAUGUAGAAGGCACGAGCUGAU | 15.4 | 19.1 | – | –
25 | AAGUUUUUACAAGGAUAUCAGUUGUUUAUAAAUUAAACAUGAGGAUCACCCAUGUAACAAAGGAGUGAGAAGGUGUGAUGGAAA | – | – | 545 | 283
26 | UAAACACCCUCAUGUGCCUGAGGACAUGAGGAUCACCCAUGUAAGGAUAUAGCCAUUAAAUCUAACUAGAAGGUACAGGACAUC | 242 | 169 | – | –
27 | CGGCCCUAUCGAGGAUAUAAGUCUAGGACAUGAGGAUCACCCAUGUAUGUCUUAGAAGGCGAUAGGGCCAGCCUGUUACAGGCA | – | – | 29.7 | 6.23
